Here are results for seven compounds from ChEMBL document CHEMBL4257584, “Sterol 14α-Demethylase Structure-Based Optimization of Drug Candidates for Human Infections with the Protozoan Trypanosomatidae” (J Med Chem, 2018).

Activity calls are given as the source filed them. The calls are words filed in the database; no cut-off is given here.

A short description of series [1]: Half life in human liver microsomes at 1 uM preincubated for 5 mins followed by NADPH addition and measured by LC/MS/MS analysis. The class given is ADME, microsome. The conditions noted are these: microsomes, 1 µM.
Series [2] is described as follows: Intrinsic clearance in human liver microsomes at 1 uM preincubated for 5 mins followed by NADPH addition and measured after 45 mins by LC/MS/MS analysis. The class given is ADME, microsome. Particulars: read-out: CLH.
Series [3] in a line: Hepatic clearance in human liver microsomes at 1 uM preincubated for 5 mins followed by NADPH addition and measured after 45 mins by LC/MS/MS analysis. The class given is ADME, microsome.
A short description of series [4]: Intrinsic clearance in Sprague-Dawley rat liver microsomes at 1 uM preincubated for 5 mins followed by NADPH addition and measured after 45 mins by LC/MS/MS analysis. The class given is ADME, microsome. The conditions noted are these: read-out: CLH.
Series [5] is described as follows: Hepatic clearance in Sprague-Dawley rat liver microsomes at 1 uM preincubated for 5 mins followed by NADPH addition and measured after 45 mins by LC/MS/MS analysis. The class given is ADME, microsome. In a few lines: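 Pooled liver microsomes at 0.5 mg/mL: human (mixed gender), male Sprague-Dawley rat, or male CD-1 mouse, with test compound at 1 μM, triplicate. In vitro t1/2 is scaled to CLint (45 mg microsomes/g liver; 45 g liver/kg scaling factor). CLhep uses well-stirred model with hepatic blood flow 21 (human), 70 (rat), 90 (mouse) mL/min/kg.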

Series [6] in a line: Half life in Sprague-Dawley rat liver microsomes at 1 uM preincubated for 5 mins followed by NADPH addition and measured by LC/MS/MS analysis. The class given is ADME, microsome. The conditions noted are these: microsomes, 1 µM.
Series [7] is described as follows: Intrinsic clearance in CD1 mouse liver microsomes at 1 uM preincubated for 5 mins followed by NADPH addition and measured after 45 mins by LC/MS/MS analysis. Type of series: ADME, microsome. Particulars: read-out: CLH.
A short description of series [8]: Hepatic clearance in CD1 mouse liver microsomes at 1 uM preincubated for 5 mins followed by NADPH addition and measured after 45 mins by LC/MS/MS analysis. Type of series: ADME, microsome.
Series [9] can be described thus: Half life in CD1 mouse liver microsomes at 1 uM preincubated for 5 mins followed by NADPH addition and measured by LC/MS/MS analysis. The class given is ADME, microsome. The conditions noted are these: mouse, microsomes, 1 µM.
The nature of series [10]: Maximum plasma concentration in BALB/c mouse at 25 mg/kg, po via gavage by […]. Type of series: ADME, organism-based. More on the design: dose 25 mg/kg, route oral. The essentials: (§1)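 Single oral gavage dose of 25 mg/kg in BALB/c mice; blood sampled at 1, 2, 4, 6, 10, 16, 24 h. Plasma is diluted in PBS with ketoconazole internal standard, extracted with 80% acetonitrile, dried and redissolved. Analysed by reversed-phase HPLC with UV at 291/250 nm, 0.1 μM detection limit. Lifetime is time until undetectable.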

Series [11] can be described thus: Drug uptake in BALB/c mouse heart at 25 mg/kg, po via gavage measured after 4 hrs post dose by […]. The class given is ADME, organism-based. Particulars: read-out: Drug uptake. In a few lines:
(§2)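 BALB/c mice get a single oral gavage dose of 25 mg/kg; tissues are collected 4 h post-dose. About 100 mg tissue is diluted 5-fold in PBS and homogenized. Homogenate is extracted as for plasma (ketoconazole internal standard, acetonitrile extraction) and quantified by HPLC-UV at 291 nm, 0.1 μM detection limit, n=2.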

Series [12] is described as follows: Drug uptake in BALB/c mouse lungs at 25 mg/kg, po via gavage measured after 4 hrs post dose by […]. The class given is ADME, organism-based, Lung. Particulars: read-out: Drug uptake. In a few lines:
as §2

A short description of series [13]: Drug uptake in BALB/c mouse spleen at 25 mg/kg, po via gavage measured after 4 hrs post dose by […]. The class given is ADME, organism-based. Particulars: read-out: Drug uptake. The essentials:
as §2

Series [14] is described as follows: Drug uptake in BALB/c mouse blood at 25 mg/kg, po via gavage measured after 4 hrs post dose by […]. The class given is ADME, organism-based. The conditions noted are these: read-out: Drug uptake. The essentials: as §2
Series [15] is described as follows: Drug uptake in BALB/c mouse brain at 25 mg/kg, po via gavage measured after 4 hrs post dose by […]. The class given is ADME, organism-based. Particulars: read-out: Drug uptake. The essentials:
as §2

A short description of series [16]: Drug uptake in BALB/c mouse liver at 25 mg/kg, po via gavage measured after 4 hrs post dose by […]. The conditions noted are these: read-out: Drug uptake. Type of series: ADME, organism-based. In a few lines:
as §2

In series [17] the target is Sterol 14-alpha demethylase (Trypanosoma cruzi (strain CL Brener), UniProt Q7Z1V1). Briefly: Binding affinity to Trypanosoma cruzi Y CYP51A expressed in Escherichia coli. The essentials: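 Recombinant CYP51A from Y strain T. cruzi, expressed in E. coli and purified, titrated spectrally at 0.5 μM P450 in 5 cm path cuvettes with ligand over 0.1–1 μM. Type of absorbance change in difference spectra Δ(A430-A411) plotted against ligand concentration. Apparent Kd obtained by fitting to the Morrison quadratic tight-binding equation by nonlinear regression.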
Chain of Sterol 14-alpha demethylase (Q7Z1V1 whole entry): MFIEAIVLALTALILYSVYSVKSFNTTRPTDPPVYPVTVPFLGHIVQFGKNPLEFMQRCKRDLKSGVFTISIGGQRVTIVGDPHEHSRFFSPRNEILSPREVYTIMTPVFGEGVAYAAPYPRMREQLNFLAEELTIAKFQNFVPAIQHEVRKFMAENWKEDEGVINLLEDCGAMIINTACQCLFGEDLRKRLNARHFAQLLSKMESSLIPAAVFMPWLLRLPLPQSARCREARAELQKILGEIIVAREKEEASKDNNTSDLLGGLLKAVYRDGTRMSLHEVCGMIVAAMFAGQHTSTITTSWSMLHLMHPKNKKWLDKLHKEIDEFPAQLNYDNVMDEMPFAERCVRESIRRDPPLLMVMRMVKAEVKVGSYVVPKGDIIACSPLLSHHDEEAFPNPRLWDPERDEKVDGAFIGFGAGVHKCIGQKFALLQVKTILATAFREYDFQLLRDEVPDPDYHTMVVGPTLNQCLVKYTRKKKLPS

For series [18], the target named is Putative lanosterol 14-alpha-demethylase (Leishmania infantum, UniProt A2TEF2). Briefly: Binding affinity to Leishmania infantum CYP51 expressed in Escherichia coli. In a few lines:
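Purified E. coli-expressed L. infantum CYP51 at 0.5 μM is titrated with ligand at 0.1–1 μM in 5 cm path cuvettes. Difference-spectrum absorbance change Δ(A430−A411) is plotted against ligand concentration. Apparent Kd comes from a Morrison (quadratic) tight-binding fit by nonlinear regression.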

Series [19] has as its system Trypanosoma cruzi. Briefly: Antiparasitic activity against GFP-expressing Trypanosoma cruzi Tulahuen amastigote formss infected in cardiomyocytes assessed as reduction in rate of parasite multiplication within infected cardiomyocytes measured at 72 hrs post infection by fluorescence microscopy. Type of series: functional, organism-based. In a few lines: (§3)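 GFP-expressing trypomastigotes (Tulahuen or Y strain) infect cardiomyocyte monolayers at 10 parasites per cell, in DMEM + 10% FBS. Unbound parasites are washed off. At 24 h of infection, inhibitors at 0.5–25 nM in DMSO/DMEM are added and cultured 48 h. Read-out is at 72 h post-infection as GFP fluorescence (RFU) after PBS wash; microscopy uses paraformaldehyde fixation, DAPI and phalloidin stain. Triplicate.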

The test system of series [20] is Trypanosoma cruzi. Briefly: Antiparasitic activity against GFP-expressing Trypanosoma cruzi Y amastigote formss infected in cardiomyocytes assessed as reduction in rate of parasite multiplication within infected cardiomyocytes measured at 72 hrs post infection by fluorescence microscopy. Type of series: functional, organism-based. The essentials:
as §3

The nature of series [21]: Lipophilicity, log P of the compound. The class given is physicochemical. The conditions noted are these: octanol/water.
Series [22] in a line: Plasma concentration in BALB/c mouse assessed as time until the compound becomes undetectable at 25 mg/kg, po via gavage […]. The class given is ADME, organism-based. Particulars: in vivo. In a few lines: as §1
Series [23] addresses Lanosterol 14-alpha-demethylase (Trypanosoma brucei brucei (strain 927/4 GUTat10.1)) (UniProt Q385E8). Put plainly: Inhibition of Trypanosoma brucei […] CYP51 expressed in Escherichia coli using [3-3H]-obtusifoliol as substrate after 60 mins by LC-MS analysis. In a few lines: (§4)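 Reconstituted reaction: 1 μM purified CYP51, 2 μM T. brucei NADPH-P450 reductase, 100 μM dilauroylphosphatidylcholine, isocitrate dehydrogenase/isocitrate regeneration, 50 mM K phosphate pH 7.2, 10% glycerol. [3-3H]sterol substrate at 50 μM final (eburicol for T. cruzi; obtusifoliol for T. brucei and L. infantum) with inhibitor at 1.1 μM final. Preincubate 60 s at 37 °C, start with 100 μM NADPH, run 60 min, EtOAc extraction. Gives % inhibition of 14α-demethylation, triplicate, mean ± SD.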

Series [24] has as its target Sterol 14-alpha demethylase (Trypanosoma cruzi (strain CL Brener)) (UniProt Q7Z1V1). Briefly: Inhibition of Trypanosoma cruzi Y CYP51 expressed in Escherichia coli using [3-3H]-eburicol as substrate after 60 mins by LC-MS analysis. The essentials:
as §4

The target in series [25] is Putative lanosterol 14-alpha-demethylase (Leishmania infantum) (UniProt A2TEF2). Briefly: Inhibition of Leishmania infantum CYP51 expressed in Escherichia coli using [3-3H]-obtusifoliol as substrate after 60 mins by LC-MS analysis. The essentials: as §4
Chain of Putative lanosterol 14-alpha-demethylase (Leishmania infantum) (A2TEF2 1-480): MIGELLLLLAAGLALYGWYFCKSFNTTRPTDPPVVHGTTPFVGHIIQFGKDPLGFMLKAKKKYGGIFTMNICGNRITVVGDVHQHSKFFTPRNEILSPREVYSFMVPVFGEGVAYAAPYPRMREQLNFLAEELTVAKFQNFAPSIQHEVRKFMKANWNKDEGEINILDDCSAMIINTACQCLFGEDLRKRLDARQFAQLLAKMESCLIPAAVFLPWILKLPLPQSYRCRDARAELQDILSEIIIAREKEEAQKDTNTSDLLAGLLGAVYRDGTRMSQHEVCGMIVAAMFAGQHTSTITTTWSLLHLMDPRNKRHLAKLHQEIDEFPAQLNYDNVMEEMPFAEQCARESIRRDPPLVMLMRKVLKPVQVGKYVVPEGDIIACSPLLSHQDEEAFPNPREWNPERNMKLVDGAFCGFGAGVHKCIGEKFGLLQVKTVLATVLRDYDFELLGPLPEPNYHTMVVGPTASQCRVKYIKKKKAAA

Chain of Putative lanosterol 14-alpha-demethylase (A2TEF2 whole entry): as the sequence (A2TEF2 1-480) above
Chain of Sterol 14-alpha demethylase (Trypanosoma cruzi (strain CL Brener)) (Q7Z1V1 whole entry, looked up): as the sequence (Q7Z1V1 whole entry) above
Chain of Lanosterol 14-alpha-demethylase (Trypanosoma brucei brucei (strain 927/4 GUTat10.1)) (Q385E8 1-481): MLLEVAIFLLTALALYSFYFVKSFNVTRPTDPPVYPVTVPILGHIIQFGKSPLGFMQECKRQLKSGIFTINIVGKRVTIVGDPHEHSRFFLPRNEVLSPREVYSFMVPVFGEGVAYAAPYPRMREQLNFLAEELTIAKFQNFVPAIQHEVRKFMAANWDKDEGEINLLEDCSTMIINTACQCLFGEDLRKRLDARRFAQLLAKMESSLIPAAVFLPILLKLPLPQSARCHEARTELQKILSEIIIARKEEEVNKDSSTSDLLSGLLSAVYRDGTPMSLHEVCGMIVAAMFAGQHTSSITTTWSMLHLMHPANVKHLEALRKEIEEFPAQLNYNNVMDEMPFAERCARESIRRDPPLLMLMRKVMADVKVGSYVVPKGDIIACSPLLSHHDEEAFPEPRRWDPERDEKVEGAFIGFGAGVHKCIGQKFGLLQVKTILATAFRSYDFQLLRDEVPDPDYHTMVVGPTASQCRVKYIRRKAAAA

Regarding `O=C(N[C@@H](Cn1ccnc1)c1ccc(-c2ccc(F)cc2)cc1F)c1ccc(-c2nnc(-c3ccccc3)o2)cc1`, the t1/2 in series [1] came out at 42 min; in series [6] it was 158 min; in series [9] it was 38 min. The CLint scaled at 1 µM in series [2] was determined as 29.9 mL/min/kg; in series [4] it was 17.7 mL/min/kg; in series [7], 145 mL/min/kg. In addition, the CLhep predicted at 1 µM in series [3] was 12.3 mL/min/kg; in [5], 14.2 mL/min/kg; in series [8], 55.6 mL/min/kg. The compound also came in with a Cmax in series [10] of 24 µM. The concentration at 4 h in series [11] was 16 µM; in [12] it was 74 µM; in series [13], 21 µM; in [14] it was 22 µM; in series [15], 1 µM; in series [16], 34 µM. For the same compound, the Kd in series [17] is 6.8 nM; in series [18] it was 8.4 nM. The 50% effective concentration (EC50) with Trypanosoma cruzi [19] is 1 nM; in the series with Trypanosoma cruzi [20], 1.5 nM. The compound also yielded a logP in series [21] of 5.44.

As for `O=C(N[C@@H](Cn1ccnc1)c1cnc(-c2ccc(F)cc2)cc1Cl)c1ccc(-c2nnc(-c3ccccc3)o2)cc1`, the logP in series [21] worked out at 4.93.

As for `O=C(N[C@@H](Cn1ccnc1)c1ccc(Cl)cc1Cl)c1ccc(-c2nnc(-c3ccccc3)o2)cc1`, the Kd in series [17] was determined as 8.3 nM; in series [18] it was 2 nM. The figures for the EC50 in the series on Trypanosoma cruzi [19] and in the series on Trypanosoma cruzi [20] were 1.3 nM and 4 nM, respectively.

As to `O=C(N[C@@H](Cn1ccnc1)c1ccc(-c2ccc(F)cc2)cc1Cl)c1ccc(-c2nnc(-c3ccccc3)o2)cc1`, the t1/2 is 90 min in [1], 79 min in series [6] and 91 min in series [9]. Besides, the CLint scaled at 1 µM was determined as 13.9 mL/min/kg in series [2], 35.5 mL/min/kg in series [4] and 59.8 mL/min/kg in series [7]. Besides, the CLhep predicted at 1 µM in series [3] is 8.35 mL/min/kg; in series [5], 23.6 mL/min/kg; in [8], 35.9 mL/min/kg. For the same compound, in series [10], the peak level (Cmax) was 13 µM. The Time in [22] is 16 h. For the same compound, the concentration at 4 h in [11] is 3 µM; in series [12] it was 18 µM; in [13], 6 µM; in series [14] it was 12 µM; in series [15], 0.2 µM; in series [16], 20 µM.

Consider `O=C(N[C@@H](Cn1ccnc1)c1ccc(Cl)cc1Cl)c1ccc(-c2nnc(-c3ccc(OCC(F)(F)F)cc3F)o2)cc1`, for which the t1/2 in series [6] is given as 48 min. The Cmax in [10] turned out to be 7 µM. Besides, the Time in series [22] stood at 6 h. Further, the concentration at 4 h in series [11] was 6 µM; in series [12], 38 µM; in series [13] it was 6 µM; in [14], 3 µM; in [15], 0.15 µM; in series [16], 32 µM. The inhibition result in series [23], in series [24] and in series [25] was “Active” throughout.

On to `O=C(N[C@@H](Cn1ccnc1)c1ccc(-c2ccc(F)cc2)cc1Cl)c1ccc(-c2nnc(-c3ccccn3)o2)cc1`, for which the t1/2 stood at 56 min in series [1], 95 min in series [6] and 52 min in series [9]. The CLint scaled at 1 µM in series [2] was 22.3 mL/min/kg; in [4], 29.7 mL/min/kg; in series [7], 105 mL/min/kg. Moreover, the figures for the CLhep predicted at 1 µM in series [3], in [5] and in series [8] were 10.8 mL/min/kg, 20.8 mL/min/kg and 48.4 mL/min/kg, respectively. This compound showed a Cmax in series [10] of 5 µM. Further, the Time in series [22] turned out to be 10 h. In addition, the concentration at 4 h in [11] is 0.1 µM; in series [12], 0.6 µM; in series [13], 2 µM; in series [14], 1 µM; in [15], 0.1 µM; in series [16], 3 µM. The same compound gave a lipophilicity (logP) in series [21] of 4.93.

For `[2H]c1c([2H])c([2H])c(-c2ccc([C@H](Cn3ccnc3)NC(=O)c3ccc(-c4nnc(-c5ccccc5)o4)cc3)c(Cl)c2)c([2H])c1[2H]`, the t1/2 in series [1] came to 58 min; in series [6], 22 min; in series [9] it was 25 min. For the same compound, the CLint scaled at 1 µM in series [2] is 21.2 mL/min/kg; in series [4], 131 mL/min/kg; in [7], 220 mL/min/kg. Besides, the CLhep predicted at 1 µM was 10.6 mL/min/kg in series [3], 45.6 mL/min/kg in series [5] and 63.9 mL/min/kg in series [8]. This compound also came in with a Cmax in [10] of 15 µM. Besides, the Time in [22] is less than 16 h. Also, the concentration at 4 h was determined as 3 µM in [11]; 26 µM in [12]; 3 µM in [13]; 4 µM in series [14]; 0.2 µM in [15]; 17 µM in [16].
